This is a sample that favours compounds with a hit; in the whole collection about 3.5% have one here.
MrgX1 antag: antagonists of human MrgX1 receptor, primary screen, HEK293 cells, Fluo-4 calcium flux. AID 588676, 2011. BAM8-22 antagonism; hits give low values. B-score at 10 µM. Mas-related G-protein coupled receptor member X1 (Homo sapiens), Q96LB2. 310,000 tested, 1.3% active;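 active means calcium-response B-score plate-corrected more than 3 library SD below zero, starting fluorescence within 5 deviations, no agonist response on first addition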;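 further: peak minus trough fluorescence over baseline after final BAM8-22 challenge near maximal dose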
Target sequence (Q96LB2 whole entry, looked up): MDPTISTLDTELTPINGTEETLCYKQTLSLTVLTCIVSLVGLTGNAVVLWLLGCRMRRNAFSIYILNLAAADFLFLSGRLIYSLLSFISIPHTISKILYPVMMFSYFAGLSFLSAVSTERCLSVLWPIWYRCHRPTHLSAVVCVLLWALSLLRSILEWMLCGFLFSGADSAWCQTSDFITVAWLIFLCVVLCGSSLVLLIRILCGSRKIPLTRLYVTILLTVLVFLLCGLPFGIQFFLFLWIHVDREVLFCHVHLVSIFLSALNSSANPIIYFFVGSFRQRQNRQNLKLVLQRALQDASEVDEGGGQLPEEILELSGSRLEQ
MrgX1 ag: agonists of human MrgX1 receptor, primary screen, HEK293 cells, Fluo-4 calcium flux | Mas-related G-protein coupled receptor member X1 (Homo sapiens), Q96LB2 | Fluo-4 calcium fluorescence, agonist mode; hits give high values | B-score at 10 µM | 310,000 tested, 0.44% active | AID 588627, 2011;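 active means calcium response B-score plate-corrected fluorescence ratio at least 3 library SD, with starting fluorescence B-score inside 5 SD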
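Assay system: MrgX1-expressing HEK293 cells / Amount: fifteen thousand cells per well / Doses: test compound in the initial addition of three / Timing: cells plated overnight, dye loaded 0.5 h 37 °C, 0.5 h room temperature / Technique: kinetic calcium dye fluorescence, Fluo-4 NW / Control set: positive and negative controls per plate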
MrgX1 allo act: positive allosteric modulators of MrgX1, primary screen, HEK293 cells, Fluo-4 calcium flux | B-score at 10 µM | FDSS; hits give high values | AID 588675, 2011 | 310,000 tested, 0.63% active;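 active means plate-corrected calcium response at least 3 library SD above typical, normal starting fluorescence, not activating the receptor alone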;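 further: compound read alongside a low EC10 to EC30 dose of BAM8-22 agonist; peak minus trough fluorescence over baseline measured at the second addition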
RGS4 act: RGS4 potentiators or activators, primary screen, cell-based, HEK293 M3R inducible RGS4, calcium flux. 310,000 tested, 0.92% active. carbachol calcium flux Fluo4; hits give low values. B-score at 10 µM;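 active means B-score of the integrated calcium signal more than 4 SD below the library mean, with starting fluorescence not abnormally high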;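 further: negative B-score means reduced calcium response which marks RGS4 activation or potentiation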
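Detection: kinetic calcium fluorescence imaging with Fluo4-AM dye, 2 µM / Material: HEK293 cells with stable M3R and inducible RGS4 / Schedule: recording 10 s baseline at 1 Hz, 100 s post-agonist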
RGS4 inh: RGS4 inhibitors, primary screen, cell-based, HEK293 M3R inducible RGS4, calcium flux; Fluo-4 calcium flux; hits give high values; triggered by carbachol at its EC20; Regulator of G-protein signaling 4 (Homo sapiens), P49798; B-score at 10 µM; 310,000 tested, 0.45% active;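 active means B-score, a plate-corrected calcium signal, over three deviations above library mean, with baseline fluorescence within five deviations of library mean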;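 further: RGS4 expression induced by doxycycline in cells with stable M3 receptor; B-score is computed from the integrated fluorescence ratio over baseline after carbachol; higher B-score means a larger calcium signal and so more RGS4 inhibition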
Target sequence (P49798 whole entry, looked up): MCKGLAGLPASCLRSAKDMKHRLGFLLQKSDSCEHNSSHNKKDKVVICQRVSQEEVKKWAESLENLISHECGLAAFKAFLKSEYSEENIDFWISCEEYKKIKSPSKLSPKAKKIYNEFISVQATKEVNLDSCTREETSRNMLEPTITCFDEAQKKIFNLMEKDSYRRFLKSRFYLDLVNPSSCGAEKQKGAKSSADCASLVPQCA
RGS4 act valid: reduced carbachol calcium response, RGS4-induced M3R cells, confirmation, RGS4 activator project, cell-based, HEK293 M3R/RGS4 inducible, calcium flux, duplicate; shares compounds with RGS4 act; carbachol calcium flux Fluo4; inhibition, % at 10 µM; 1,100 tested, 89% active;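 active means inhibition above 3 SD of the buffer control wells, cut at about 41% in these data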;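 further: signal is the integrated peak-minus-minimum Fluo4 fluorescence over baseline ratio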
M3R Ca counter: activity in cells without induced RGS4 expression. shares compounds with RGS4 act. HEK293 M3R non-induced RGS4, Fluo4 calcium flux; after carbachol challenge at its EC90. inhibition, % at 10 µM. 1,100 tested, 82% active;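 active means inhibition exceeding 3 SD of buffer-only control wells, cut at about 26% in these data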;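 further: percent drop in integrated peak-minus-baseline over baseline Fluo4 ratio after carbachol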
* marks the source's active call; other numbers are inactive results; i = inactive; . = no result shown; ! = repeats disagree.

SMILES	MrgX1 antag	MrgX1 ag	MrgX1 allo act	RGS4 act	RGS4 inh	RGS4 act valid	M3R Ca counter
CCN1C(=O)CSC1=NC12CC3CC(CC(C3)C1)C2	i	i	i	i	i	.	.
Cc1ccc(S(=O)(=O)/N=C2/NC(=O)/C(=C\c3ccco3)S2)cc1	i	i	i	.	.	.	.
COc1ccc(/C=C/c2cccc[n+]2C)c(O)c1	i	i	i	i	i	.	.
Cc1nc2ccc(NC(=O)c3cccc(S(=O)(=O)N(C)c4ccccc4)c3)cc2s1	i	i	i	-8.9*	i	88*	69*
Cc1ccc(NC(=S)NC(NC(=O)c2ccccc2C)C(Cl)(Cl)Cl)c(C)c1 (stereo not given)	i	i	i	-8.5*	i	0	0
CCS(=O)(=O)C1=NN2C(=N)/C(=C\c3ccc(OC(=O)c4ccco4)c(OC)c3)C(=O)N=C2S1	i	i	i	i	i	.	.
Cc1cccc(NC(=O)CNC(=O)C23CC4CC(CC(Cl)(C4)C2)C3)n1	i	i	i	i	i	.	.
CC[C@H](C)[C@@H](C(=O)NCCCCCCCCCCC(=O)N1CCN(C(=O)OC(C)(C)C)CC1)n1cc(CCCCN=C(NC(=O)OC(C)(C)C)NC(=O)OC(C)(C)C)nn1	i	i	i	.	.	.	.
Cc1c(CC(=O)N2CCC(C(N)=O)CC2)c(=O)oc2cc3c(cc12)CCC1(CCCCC1)O3	i	i	i	-8.9*	i	92*	78*
COCc1ccc(C(=O)N(C)CC2CCCN(CCc3ccc(Cl)cc3)C2)o1 (stereo not given)	i	i	i	i	i	.	.
OCCCCNCc1ccc(OCc2ccccc2)cc1	i	i	i	-7.8*	i	60*	84*
C[n+]1cccc2ccc3c(c21)OC(N)=C(C#N)C3c1ccccc1 (stereo not given)	i	i	i	-12*	i	76*	84*
COc1ccccc1CCNC(=O)C(=O)NCC1CCCN1S(=O)(=O)c1ccccc1 (stereo not given)	-4.5*	i	i	-11*	i	80*	84*
Cc1ccc(Cl)cc1NC(=O)CC1NCCNC1=O (stereo not given)	i	i	i	i	i	.	.
CC(C)CNC(=O)C(=O)NCC1OCCCN1S(=O)(=O)c1ccc2c(c1)OCCO2 (stereo not given)	i	i	i	i	i	.	.
CCC(=O)NC(=S)Nc1ccc(N2CCN(C(=O)c3ccc(Cl)cc3)CC2)cc1	i	i	i	i	i	.	.
CCN1CCc2c(OCC(=O)Nc3ccc(C)cc3)cccc2C1=O	i	i	i	i	i	.	.
Cc1cc(C)nc(/N=C(\N)N(Cc2ccccc2)Cc2ccccc2)n1	i	i	i	-8.5*	i	92*	95*
COc1cccc(C2=Nn3c(nnc3-c3ccccc3O)SC2)c1	i	i	i	i	i	.	.
CC(=O)NC(=O)c1cnn(-c2ccccc2)c1N	i	i	i	-8.8*	i	0	0
COc1ccc(-c2csc3ncnc(N4CCN(c5ccccc5)CC4)c23)cc1	i	i	i	-8.3*	i	88*	84*
Cc1ccc(C(OCC(C)(C)C[N+](C)(C)C)c2ccccc2)cc1 (stereo not given)	i	i	i	-11*	i	88*	63*
COc1ccccc1/C=C/CN1CCC(n2nccc2NC(=O)CCc2ccccc2)CC1	i	i	i	-8.2*	i	61*	84*
COc1ccc(C2c3ccc4ccccc4c3Oc3ncn(CCCN(C)C)c(=N)c32)cc1 (stereo not given)	i	i	i	-8.6*	i	40*	84*
C#CCn1ccc(O)c(Cc2ccccc2)c1=O	i	i	i	i	i	.	.
SMILES	MrgX1 antag	MrgX1 ag	MrgX1 allo act	RGS4 act	RGS4 inh	RGS4 act valid	M3R Ca counter
CCCN(CC(=O)Nc1ccccc1C)C(=O)C1CCN(c2ncnc3sc(C)c(C)c23)CC1	i	i	i	-8.7*	i	64*	27*
CN(Cc1ccc(F)cc1)C(=O)C(c1ccccc1)c1ccccc1	i	i	i	-9.1*	i	82*	84*
O=C(NCc1ccncc1)c1ccccc1Nc1ccc(SC(F)F)cc1	i	i	i	-8.9*	i	92*	85*
COc1ccc2c(c1)CCC(C)N2C(=O)C(=O)c1c[nH]c2ccccc12 (stereo not given)	i	i	i	i	i	.	.
Cc1ccc2c(CN3CCN(Cc4ccc5c(c4)OCO5)CC3)cc(=O)oc2c1C	i	i	i	-8.7*	i	0	0
CNc1nc(-c2ccccc2)[n+](-c2ccc(C)cc2)s1	i	i	i	-14*	i	97*	93*
Cc1cc(/C=C2/NC(=O)NC2=O)c(C)n1-c1ccccn1	i	i	i	i	i	.	.
CN(C)S(=O)(=O)c1cccc(C(=O)Nc2ccc(S(=O)(=O)N3CCCC3)cc2)c1	i	i	i	-7.9*	i	70*	84*
CCOc1ccc(S(=O)(=O)N2CCCC(C(=O)N3CCN(c4ccccc4)CC3)C2)cc1 (stereo not given)	i	i	i	i	i	.	.
O=C(COC(=O)C1CC(=O)N(Cc2ccccc2)C1)Nc1ccccc1F (stereo not given)	i	i	i	i	i	.	.
CCOC(=O)C1(CC2CC2)CCN(Cc2ccc(C(=O)OC)cc2)CC1	i	i	i	-8.7*	i	93*	49*
O=C(NCCc1ccc(F)cc1)C(=O)NCC1CCCN1S(=O)(=O)c1ccccc1 (stereo not given)	i	i	i	-9.3*	i	90*	68*
CCCN1CCN(CCCNC(=O)c2ccc3c(Cl)c4c(nc3c2)CCCC4)CC1	i	i	i	-8.1*	i	94*	62*
Cc1csc(NC(=O)c2cc(-c3ccccc3)nc3ccccc23)n1	i	i	i	-7.8*	i	86*	43*
O=C(c1ccco1)N1CCN(Cc2nc3ccccc3c(=O)n2-c2ccc(F)cc2)CC1	i	i	i	i	i	.	.
O=C(O)c1cc(S(=O)(=O)Nc2cccc(Oc3ccccc3)c2)ccc1Br	i	i	i	i	i	.	.
Cc1ccc(C)c(NC(=O)C2CC=CCC2C(=O)O)c1 (stereo not given)	i	i	i	i	i	.	.
CC(C)(C)c1cc(-c2csc(Nc3ccccc3)[n+]2Cc2ccc(C(=O)O)cc2)cc(C(C)(C)C)c1O	-9.5*	i	i	-11*	i	94*	97*
